Results: article PMC11814085 (Scientific Reports, 2025)
Square brackets hold non-standard residues; d marks the D form. Peptide text beside a SMILES is read from it. * marks the point of attachment. Dolaproine = CO[C@@H]([C@@H]1CCCN1)[C@@H](C)C(=O)O; Dil = CC[C@H](C)[C@H](NC)[C@@H](CC(=O)O)OC; Doe = c1ccc(C[C@H](N*)c2nccs2)cc1; X1 = C[C@@H](N*)[C@@H](O)c1ccccc1; NMeV = CN[C@H](C(=O)O)C(C)C

How the values were obtained:
[1] = tested on: TNBC cancer cell lines and LSEC; test: Cellular partitioning and in vitro therapeutic index across cell lines/type; type: in vitro ADME; conditions: range over cancer cell lines
[2] = tested on: TNBC cell lines and LSECs; test: GR analysis, comparison across cell lines/type; type: cell-based
MDA-MB-468 cells = test: CTG assay in presence and absence of P-gp inhibitor; type: cell-based
Summary of the method: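 MDA-MB-468 cells were seeded at their pre-optimized density and allowed to adhere for 24 h. They were then exposed continuously to 0–200nM test compound for 3 days, in parallel with and without 0.6 µM zosuquidar (P-gp inhibitor). Read-out was CellTiter-Glo 2.0 cellular ATP.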

P-gp = conditions: read-out: P-gp inhibition Ki; cited from earlier work
MDA-MB-468 = test: Live cell imaging of growth, fluorescent nuclear marker; type: cell-based; conditions: MDA-MB-468, highest doses
Summary of the method: (§1)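 Cells were transfected with a red fluorescent nuclear marker. Growth in the presence of test compound was followed longitudinally by live-cell imaging of nuclei, as a check independent of the CellTiter-Glo endpoint.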

HCC1937 = test: as above; type: cell-based
Summary of the method: as §1

tubulin = conditions: cell free system; cited from earlier work

## CC[C@H](C)[C@@H]([C@@H](CC(=O)N1CCC[C@H]1[C@H](OC)[C@@H](C)C(=O)N[C@@H](Cc1ccccc1)c1nccs1)OC)N(C)C(=O)[C@@H](NC(=O)[C@@H](NC)C(C)C)C(C)C [MMAD, Monomethyl auristatin D] (H-[NMeV]V[Dil][Dolaproine]-Doe)
[1]
  in vitro therapeutic index (TI), ratio of intracellular GR50 in LSEC to that in the cancer cell lines: 12–244 x
[2]; media GR50, across cell lines/type
  GR50, fold lower than MMAE: 6-31 x

## O[C@@H](COc1cccc2ncccc12)CN1CCN([C@@H]2c3ccccc3[C@@H]3[C@H](c4ccccc42)C3(F)F)CC1 [Zosuquidar]
MDA-MB-468 cells; auristatin free MDA-MB-468 cells, 0.6 µM
  effect of P-gp inhibitor by itself on cell growth: did not have undesired effect on cell growth
P-gp
  Ki: 0.06 µM

## CC[C@H](C)[C@@H]([C@@H](CC(=O)N1CCC[C@H]1[C@H](OC)[C@@H](C)C(=O)N[C@H](C)[C@@H](O)c1ccccc1)OC)N(C)C(=O)[C@@H](NC(=O)[C@@H](NC)C(C)C)C(C)C [MMAE, Monomethyl auristatin E] (H-[NMeV]V[Dil][Dolaproine]-X1)
MDA-MB-468 cells; MDA-MB-468, with and without 0.6 µM Zosuquidar
  dose response in presence and absence of P-gp efflux pump inhibitor: nearly identical dose response
[1]
  in vitro therapeutic index (TI), ratio of intracellular GR50 in LSEC to that in the cancer cell lines: 3-60 x
[2]; media GR50, LSECs versus cancer cell lines
  GR50 in LSECs, fold higher than in cancer cell lines: 3-21 x
MDA-MB-468
  cell growth in live cell imaging: completely inhibited
HCC1937
  cell growth in live cell imaging: only marginal inhibition

## CC[C@H](C)[C@@H]([C@@H](CC(=O)N1CCC[C@H]1[C@H](OC)[C@@H](C)C(=O)N[C@@H](Cc1ccccc1)C(=O)O)OC)N(C)C(=O)[C@@H](NC(=O)[C@@H](NC)C(C)C)C(C)C [MMAF, monomethyl auristatin F] (H-[NMeV]V[Dil][Dolaproine]F-OH)
tubulin
  tubulin binding affinity, fold better than MMAE: ~ 5 x
